Results taken from ChEMBL document CHEMBL2016531, “Identification of NAE Inhibitors Exhibiting Potent Activity in Leukemia Cells: Exploring the Structural Determinants of NAE Specificity” (ACS Med Chem Lett, 2011).
Calls of active or inactive are those of the source. The rule behind the calls is not given here.

What was measured:
Homo sapiens [1] = species: Homo sapiens; assay: Inhibition of human recombinant NAE assessed as inhibition of NEDD8-UbcH12 complex formation at 10 nM after 1.5 hrs by Western blot analysis
In short: (§1)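 Cell-free gel assay. Purified human recombinant E1 incubated with its matching Ub/Ubl and E2 in 50 mM HEPES pH 7.4, 5 mM MgCl2, 1–20 μM ATP. Inhibitor at 0, 0.001, 0.01, 0.1, 1 or 10 μM, 1.5 h at room temperature. Products resolved by SDS-PAGE, immunoblotted and detected by ECL; densitometry used for semiquantitation.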

Homo sapiens [2] = species: Homo sapiens; assay: Inhibition of human recombinant UAE assessed as inhibition of UbcH6-Ub complex formation at 0.001 to 10 uM after 1.5 hrs by Western blot analysis; in short: as §1
[3] = biological target: SUMO-activating enzyme (Homo sapiens) (UniProt Q9UBE0+Q9UBT2); assay: Inhibition of human recombinant SAE1/2 assessed as inhibition of SUMO1-UbcH9 complex formation at 0.001 to 10 uM after 1.5 hrs by Western blot analysis; format: protein-complex assay; in short: as §1
[4] = biological target: Ubiquitin-like modifier-activating enzyme 5 (Homo sapiens) (UniProt Q9GZZ9); assay: Inhibition of human recombinant UBA5 assessed as inhibition of […]-UFM1 complex formation at 10 uM after 1.5 hrs by Western blot analysis; in short: as §1
Ubiquitin-like modifier-activating enzyme 5 (Homo sapiens), sequence (Q9GZZ9 whole entry): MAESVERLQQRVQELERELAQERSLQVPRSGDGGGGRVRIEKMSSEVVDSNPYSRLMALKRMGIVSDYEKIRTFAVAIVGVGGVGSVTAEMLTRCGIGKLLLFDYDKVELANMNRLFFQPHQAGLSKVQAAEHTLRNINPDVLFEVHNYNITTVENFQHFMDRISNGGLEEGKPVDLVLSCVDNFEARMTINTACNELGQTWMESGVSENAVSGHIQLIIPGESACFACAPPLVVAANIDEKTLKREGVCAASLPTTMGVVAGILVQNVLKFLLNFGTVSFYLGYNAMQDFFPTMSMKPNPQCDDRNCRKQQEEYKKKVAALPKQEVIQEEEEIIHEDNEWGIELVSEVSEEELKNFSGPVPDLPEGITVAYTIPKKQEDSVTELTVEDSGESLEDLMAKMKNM

Homo sapiens [5] = species: Homo sapiens; assay: Inhibition of human recombinant NAE assessed as inhibition of NEDD8-UbcH12 complex formation at 0.001 to 10 uM after 1.5 hrs by Western blot analysis; in short: as §1
Homo sapiens [6] = species: Homo sapiens; assay: Inhibition of human recombinant NAE assessed as inhibition of NEDD8-UbcH12 complex formation at 1 nM after 1.5 hrs by Western blot analysis; in short: as §1
K562 = assay: Antiproliferative activity against human K562 cells after 72 hrs by CellTiter-Glo assay; format: functional, cell-based; conditions: K562, 72 h
In short: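 K562 leukemia cells exposed to increasing concentrations for 72 h; growth and viability read by CellTiter-Glo luminescence.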

Homo sapiens [7] = species: Homo sapiens; assay: Inhibition of human recombinant NAE assessed as inhibition of NEDD8-UbcH12 complex formation at <10 nM after 1.5 hrs by Western blot analysis; in short: as §1
Homo sapiens [8] = species: Homo sapiens; assay: Inhibition of human recombinant NAE assessed as inhibition of NEDD8-UbcH12 complex formation at >10 nM after 1.5 hrs by Western blot analysis; in short: as §1

Compound | inhibition (Homo sapiens [1]) | inhibition (Homo sapiens [2]) | inhibition [3] | inhibition [4] | inhibition (Homo sapiens [5]) | inhibition (Homo sapiens [6]) | EC50 (K562) | inhibition (Homo sapiens [7]) | inhibition (Homo sapiens [8])
CCCNc1ncnc2c1ncn2[C@@H]1O[C@H](COS(N)(=O)=O)[C@@H](O)[C@H]1O | < 63% | Active | Active | inactive | Active | inactive |  |  | 
NS(=O)(=O)OC[C@H]1O[C@@H](n2cnc3c(NCCCn4ccnc4)ncnc32)[C@H](O)[C@@H]1O |  | Active | Active | inactive | Active |  |  |  | 
CC(C)(C)CC(C)(C)Nc1ncnc2c1ncn2[C@@H]1O[C@H](COS(N)(=O)=O)[C@@H](O)[C@H]1O | inactive | Active | Active | inactive | Active |  | > 1000 nM |  | 
CN(Cc1ccco1)c1ncnc2c1ncn2[C@@H]1O[C@H](COS(N)(=O)=O)[C@@H](O)[C@H]1O |  | Active | Active | inactive | Active |  | > 1000 nM | inactive | Active
CCCCN(CCCC)c1ncnc2c1ncn2[C@@H]1O[C@H](COS(N)(=O)=O)[C@@H](O)[C@H]1O |  | Active | Active | inactive | Active |  |  | inactive | 
CCCCCC(C)Nc1ncnc2c1ncn2[C@@H]1O[C@H](COS(N)(=O)=O)[C@@H](O)[C@H]1O (stereo partly drawn) |  | Active | Active | inactive | Active |  | 203 nM |  | 
NS(=O)(=O)OC[C@H]1O[C@@H](n2cnc3c(NCC4CCCO4)ncnc32)[C@H](O)[C@@H]1O (stereo partly drawn) |  | Active | Active | inactive | Active |  | > 1000 nM |  | 
CC(C)Nc1ncnc2c1ncn2[C@@H]1O[C@H](COS(N)(=O)=O)[C@@H](O)[C@H]1O |  | Active | Active | inactive | Active |  |  |  | Active
NS(=O)(=O)OC[C@H]1O[C@@H](n2cnc3c(N4CCC5CCCCC5C4)ncnc32)[C@H](O)[C@@H]1O (stereo partly drawn) |  | Active | Active | inactive | Active |  | > 1000 nM | inactive | 
NS(=O)(=O)OC[C@H]1O[C@@H](n2cnc3c(NC4CCCCCCC4)ncnc32)[C@H](O)[C@@H]1O |  |  |  |  |  |  | 380 nM |  | 
NS(=O)(=O)OC[C@H]1O[C@@H](n2cnc3c(N[C@@H]4C[C@H]5CCC4C5)ncnc32)[C@H](O)[C@@H]1O |  | Active | Active | inactive | Active |  |  |  | 
NS(=O)(=O)OC[C@@H]1C[C@@H](n2ccc3c(N[C@H]4CCc5ccccc54)ncnc32)C[C@@H]1O [PEVONEDISTAT] |  | Active | Active | inactive | Active |  | 108 nM |  | 
NS(=O)(=O)OC[C@H]1O[C@@H](n2cnc3c(NCc4cccs4)ncnc32)[C@H](O)[C@@H]1O | 100% | Active | Active | inactive | Active |  | 114 nM |  | 
CN(Cc1ccccc1)c1ncnc2c1ncn2[C@@H]1O[C@H](COS(N)(=O)=O)[C@@H](O)[C@H]1O |  |  |  |  |  |  |  | inactive | 
CCN(CC)c1ncnc2c1ncn2[C@@H]1O[C@H](COS(N)(=O)=O)[C@@H](O)[C@H]1O |  | Active | Active | inactive | Active |  |  | inactive | 
CCN(c1ncnc2c1ncn2[C@@H]1O[C@H](COS(N)(=O)=O)[C@@H](O)[C@H]1O)C(C)C |  |  |  |  |  |  |  | inactive | Active

Compound | inhibition (Homo sapiens [1]) | inhibition (Homo sapiens [2]) | inhibition [3] | inhibition [4] | inhibition (Homo sapiens [5]) | inhibition (Homo sapiens [6]) | EC50 (K562) | inhibition (Homo sapiens [7]) | inhibition (Homo sapiens [8])
CCCCCNc1ncnc2c1ncn2[C@@H]1O[C@H](COS(N)(=O)=O)[C@@H](O)[C@H]1O |  |  |  |  |  | < 62% | 181 nM |  | 
CCCCNc1ncnc2c1ncn2[C@@H]1O[C@H](COS(N)(=O)=O)[C@@H](O)[C@H]1O |  |  |  |  |  | < 58% |  |  | Active
NS(=O)(=O)OC[C@H]1O[C@@H](n2cnc3c(NCC4COCCOCCOCCOCCO4)ncnc32)[C@H](O)[C@@H]1O (stereo partly drawn) |  | Active | Active | inactive | Active |  | > 1000 nM |  | 
Nc1ncnc2c1ncn2[C@@H]1O[C@H](COS(N)(=O)=O)[C@@H](O)[C@H]1O |  |  |  |  |  | < 16% |  |  | 
CC(C)CC(C)Nc1ncnc2c1ncn2[C@@H]1O[C@H](COS(N)(=O)=O)[C@@H](O)[C@H]1O (stereo partly drawn) |  | Active | Active | inactive | Active |  |  |  | 
NS(=O)(=O)OC[C@H]1O[C@@H](n2cnc3c(Nc4ccccc4)ncnc32)[C@H](O)[C@@H]1O |  | Active | Active | inactive | Active |  |  |  | 
NS(=O)(=O)OC[C@H]1O[C@@H](n2cnc3c(NCc4ccoc4)ncnc32)[C@H](O)[C@@H]1O | 100% |  |  |  |  |  |  |  | Active
CC(C)(C)CCNc1ncnc2c1ncn2[C@@H]1O[C@H](COS(N)(=O)=O)[C@@H](O)[C@H]1O | < 29% | Active | Active | inactive | Active |  | 929 nM |  | 
CCC(C)Nc1ncnc2c1ncn2[C@@H]1O[C@H](COS(N)(=O)=O)[C@@H](O)[C@H]1O (stereo partly drawn) | < 25% | Active | Active | inactive | Active |  | > 1000 nM |  | 
CCCCN(C)c1ncnc2c1ncn2[C@@H]1O[C@H](COS(N)(=O)=O)[C@@H](O)[C@H]1O |  |  |  |  |  |  |  | inactive | Active
NS(=O)(=O)OC[C@H]1O[C@@H](n2cnc3c(N4CCOCC4)ncnc32)[C@H](O)[C@@H]1O |  |  |  |  |  |  |  | inactive | 
COCCNc1ncnc2c1ncn2[C@@H]1O[C@H](COS(N)(=O)=O)[C@@H](O)[C@H]1O |  |  |  |  |  |  | > 1000 nM |  | 
CCCCCCCNc1ncnc2c1ncn2[C@@H]1O[C@H](COS(N)(=O)=O)[C@@H](O)[C@H]1O |  | Active | Active | inactive | Active | inactive | 132 nM |  | 
CNc1ncnc2c1ncn2[C@@H]1O[C@H](COS(N)(=O)=O)[C@@H](O)[C@H]1O | < 76% |  |  |  |  | inactive |  |  | 
NS(=O)(=O)OC[C@H]1O[C@@H](n2cnc3c(NCCc4cccs4)ncnc32)[C@H](O)[C@@H]1O |  | Active | Active | inactive | Active |  | 559 nM |  | 
CCCCN(CC)c1ncnc2c1ncn2[C@@H]1O[C@H](COS(N)(=O)=O)[C@@H](O)[C@H]1O |  |  |  |  |  |  |  | inactive | 
